Hits are enriched below; roughly 1.9% of the tested compounds scored in any of these assays.
FGF22 binding = binders of human FGF22 protein, primary screen, FGF22 synaptogenesis inhibitor project, biophysical, thermal shift, single point | recombinant FGF22 thermal shift, SYPRO orange fluorescence; percent of sucrose octasulfate shift, DMSO zero | hit rate 1.5% among 340,000 | Fibroblast growth factor 22 (Homo sapiens), Q9HCT0 | activity (Tm shift, normalised), % at 9.99 µM | AID 651658, 2012;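 active means mean Tm shift, scaled 0 neutral to 100 positive control, at about 1.3% or above, every replicate too, limit read from the data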
Target sequence (Q9HCT0 whole entry, looked up): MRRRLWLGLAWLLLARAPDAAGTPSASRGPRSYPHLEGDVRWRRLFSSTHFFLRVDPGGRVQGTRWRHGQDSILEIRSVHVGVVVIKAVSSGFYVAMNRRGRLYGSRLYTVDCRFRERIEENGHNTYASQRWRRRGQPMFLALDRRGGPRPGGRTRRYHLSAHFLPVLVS
Rtt109 Vps75 = inhibitors of C. albicans Rtt109/Vps75 HAT, primary screen, biochemical, ThioGlo CoA-SH fluorescence, plate reader; hit rate 0.16% among 330,000; Histone acetyltransferase RTT109 (Candida albicans (strain SC5314 / ATCC MYA-2876)), …; purified Rtt109/Vps75, 4 h; AID 540336, 2011; inhibition, % at 34.9 µM;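 active means inhibition of at least 50% in every replicate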
ARFGAP1 inh = inhibitors of rat ARFGAP1 GAP activity, primary screen, biochemical, fluorescence polarization, GDP tracer; ADP-ribosylation factor GTPase-activating protein 1 (Rattus norvegicus), Q62848; Arfgap1-stimulated ARF1 GTP hydrolysis, GDP FP detection; inhibition, % at 16.5 µM; hit rate 0.26% among 360,000; AID 651572, 2012;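 active means inhibition above a per-plate limit, mean inhibition of low control wells plus 3 SD, cut at about 25% in these data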;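 further: 0% = DMSO wells with enzyme and 100% = wells lacking Arfgap1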
Target sequence (Q62848 1-136 limits assumed): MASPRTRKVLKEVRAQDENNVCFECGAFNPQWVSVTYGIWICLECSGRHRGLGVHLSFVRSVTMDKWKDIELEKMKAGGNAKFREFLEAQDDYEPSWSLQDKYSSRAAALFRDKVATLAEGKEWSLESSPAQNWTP
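Material: rat Arfgap1 catalytic domain, aa 1-136; also added: human ARF1(Δ1-17)-GTP substrate; compound dosing: one concentration, 16.5 µM, DMSO 1.26%; incubation: GTP hydrolysis reaction 2 h at 25 °C; measured by: Tracer-displacement fluorescence polarization with EDTA stop, 620/688 nm; evaluation: % inhibition from polarization; repeats: one replicate per compound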
ASAP1 inh = inhibitors of human ASAP1 ArfGAP activity, primary screen, biochemical, fluorescence polarization; Arf-GAP with SH3 domain, ANK repeat and PH domain-containing protein 1 (Homo sapiens), …; ASAP1-stimulated ARF1 GTP hydrolysis, GDP FP detection; inhibition, % at 16.5 µM; hit rate 0.19% among 360,000; AID 624377, 2012; in the data active means inhibition above about 25%;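 further: 0% = vehicle with enzyme and substrate and 100% = no enzyme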
Efflux pump inh = inhibitors of Candida efflux pumps in yeast, primary screen, S. cerevisiae, Nile Red, multiplex | hit rate 0.44% among 330,000 | inhibition, % at 10 µM | S. cerevisiae Candida pump triplex | AID 485275, 2010;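 active means plate passing quality check with inhibition over a set limit, or well fluorescence over plate mean plus 4 SD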;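 further: Nile Red retained in pooled yeast measured as flow cytometry median fluorescence; 0% = buffer negative control and 100% = Enniatin B positive control; higher means more Nile Red kept so more efflux inhibition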
Active calls of the source: *; x = not tested or not shown.

SMILES	FGF22 binding	Rtt109 Vps75	ARFGAP1 inh	ASAP1 inh	Efflux pump inh
O=C(NC1CC1)c1cc2c(s1)CS(=O)(=O)C2	0	3	-7	-5	0
CCn1c(CN2CCOCC2)nnc1SCC(=O)Nc1ccc(C)cc1	0	-1	0	-6	0
COc1cccc(-n2nc(C(N)=O)c(O)cc2=O)c1	43*	3	6	6	0
C#CCOCCOCCOCCNc1nc(N2CCN(C(=O)[C@H](CO)n3cc([C@@H](N)C(C)C)nn3)CC2)nc(N2CCN(C(=O)[C@H](CCCCN)n3cc([C@@H](N)[C@H](C)CC)nn3)CC2)n1	43*	-8	-2	10	0
Cc1cccc(N2CCN(C(=O)CNC(=O)c3cccc([N+](=O)[O-])c3)CC2)c1C	0	-5	-9	-7	0
Cc1c(NC(=O)CSc2ccc(Cl)cc2)c(=O)n(-c2ccccc2)n1C	44*	10	1	3	0
O=C(O)CCCC(=O)Nc1cccc([N+](=O)[O-])c1	43*	-3	10	2	0
COc1ccccc1C(=O)CSc1nccn1C	0	54*	4	12	0
NC(N)=N/N=C/c1cccc([N+](=O)[O-])c1O	43*	x	-5	-10	0
COCCn1nnnc1C(c1ccccc1OC)N1CCN(C(=O)c2ccco2)CC1 (configuration not stated)	2.1*	27	1	6	0
CCCCCCC(=O)Nc1nc(C)c(-c2csc(Nc3cc(OC)ccc3OC)n2)s1	0	8	21	7	0
Cc1cc(O)c(C(C[N+](=O)[O-])c2ccc(Cl)cc2Cl)c(=O)o1 (configuration not stated)	x	56*	x	x	0
O=C(CCCCn1c(=O)c2ccccc2n(Cc2ccccc2)c1=O)NC1CCN(Cc2ccccc2)CC1	0	-5	5	-1	0
CC(=O)NCCCOc1ccc([N+](=O)[O-])cc1Cl	0	0	2	3	0
O=C(CSCc1nc2c(nnn2Cc2ccc(F)cc2)c(=O)[nH]1)Nc1c(Cl)cc(Cl)cc1Cl	43*	1	0	5	0
CNC[C@H]1OCCCC[C@@H](C)Oc2ccc(NS(=O)(=O)c3ccc(Cl)cc3)cc2C(=O)N([C@H](C)CO)C[C@H]1C	1	x	x	x	x
CN(C)S(=O)(=O)c1ccc(NC(=O)CN2CCC(Cc3ccccc3)CC2)cc1	44*	14	-7	-7	1
C[C@H]1CN([C@@H](C)CO)S(=O)(=O)c2ccc(C#Cc3ccc(F)cc3)cc2O[C@H]1CN(C)S(=O)(=O)c1ccc(F)cc1	0	x	x	x	x
CCN(CC(=O)Nc1c(F)cccc1F)C(=O)CCCOc1ccc(OC)cc1	0	-7	9	-1	0
COc1cccc(-c2c(-c3cc(OC)cc(OC)c3)n(C)c3ccc(-c4ccc(OC)nc4)cc23)c1	44*	4	-1	12	0
Cc1ccc(NC(=S)Nc2ccc(OC(F)F)c(Cl)c2)cc1F	43*	3	-3	9	0
Cc1cc(C)n(C(=O)CCC(=O)NCc2ccccc2)n1	0	-1	0	8	0
O=C(NC(=S)NCc1ccc(Cl)cc1Cl)c1ccco1	43*	-12	11	-12	0
O=C(O)CSc1ccc(Oc2ccc(SCC(=O)O)cc2)cc1	43*	5	-14	-13	0
CCOC(=O)c1c2ccc(OCC(=O)NN)cc2n2ccccc12	43*	-9	7	2	0
SMILES	FGF22 binding	Rtt109 Vps75	ARFGAP1 inh	ASAP1 inh	Efflux pump inh
CCOCCCNC(=O)c1ccc2c(c1)ncn2-c1ccc(CC)cc1	0	-1	0	-9	0
Cc1ccc2nc(N(CCCN(C)C)C(=O)c3ccc(S(=O)(=O)N4CCCCCC4)cc3)sc2c1	0	31	-6	-1	0
COc1ccc2c3c(n(C)c2c1)[C@@H](CO)N(C(=O)C1CCOCC1)CC31CN(C(=O)C2CCOCC2)C1	0	x	x	x	x
O=C(C[C@H]1CC[C@@H]2[C@H](COC[C@@H](O)CN2S(=O)(=O)c2cccc(Cl)c2)O1)Nc1ccc(-c2ccccc2)cc1	1.3*	x	x	x	x
O=C(O)/C=C/C(=O)Nc1ccc(S(=O)(=O)N2CCCC2)cc1	0	64*	9	-5	0
COc1ccc(Cc2nc3ccccc3n2CC(=O)N/N=C/c2ccc(O)cc2)cc1OC	0	-6	-10	6	0
O=C1Nc2ccccc2C1=Nc1cccc([N+](=O)[O-])c1	0	4	1	-8	0
Cc1nc(NC(=O)CCl)sc1C(=O)N(C)C	43*	-14	24	2	0
CCOc1ccc(C2NC(=O)Cc3cc(OC)c(OC)cc32)cc1 (configuration not stated)	0	-7	9	-8	0
O=C1C(Cl)=C(Nc2ccccc2O)C(=O)N1c1ccccc1	x	1	15	-8	0
COc1ccc(-n2nc(C(N)=O)c(O)cc2=O)cc1	0	-15	-2	-4	0
CCOc1ccccc1Nc1nnc(SCC(=O)NC(Cc2c[nH]c3ccccc23)C(=O)O)s1 (configuration not stated)	0	6	-1	-7	0
CCOC(=O)C1(Cc2cccc(OC)c2)CCCN(C(=O)c2ccccc2C)C1 (configuration not stated)	0	10	17	11	0
Cc1cccc(OCC(=O)Nc2ccc(C(=O)NCC(C)C)cc2)c1	44*	2	-3	-6	0
Nn1c(Cc2cccc3ccccc23)nnc1SCC(=O)NC1CCS(=O)(=O)C1 (configuration not stated)	x	-14	-7	3	0
CCc1ccccc1NC(=O)CCN1C(=O)C2C3CCC(C3)C2C1=O (configuration not stated)	44*	8	-2	7	0
NCC12CC3CC(C1)CC(c1ccc(Cl)cc1)(C3)C2	0	51*	-3	-6	0
Cc1[nH]nc2c1C(c1ccco1)C(C#N)=C(N)O2 (configuration not stated)	0	6	10	6	0
CC(C)C(NC(=O)c1ccc(Cl)cc1Cl)C(=O)N1CCC1 (configuration not stated)	0	-16	17	12	0
COc1ccc(NC(=O)c2cn(-c3ccccc3)nc2-c2cc3ccccc3o2)cc1	x	-10	10	29*	0
O=C(O)CC1Oc2ccc(Cl)cc2NC1=O (configuration not stated)	41	-9	6	11	0
COc1ccc(CNC(=O)NCCc2c[nH]c3ccccc23)cc1	0	0	6	8	0
CCN(C[C@H]1N[C@@](Cc2ccccc2)(C(=O)OC)[C@H]2C(=O)N(C)C(=O)[C@@H]12)C(=O)c1ccc(F)cc1	43*	-12	12	-1	0
O=C(NCC(=O)N(CC1CCCO1)C(C(=O)NC1CCCCC1)c1ccccc1)c1cccs1 (configuration not stated)	0	37	6	6	0

Compound activity from PubChem.
